Assays:
Format in all cases: functional
Plasma [1] = assay: Anticoagulant activity in human plasma assessed as activated partial […] time at 60 ug/ml
Outline: (§1)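 Citrated plasma from healthy human donors (blood into 2.5% sodium citrate, spun 5400 rpm, 4 °C, 20 min, stored -70 °C). Plasma 90 µl plus 10 µl compound in water, 1 min at 37 °C. APTT reagent added, 5 min at 37 °C, then CaCl2 added. Clotting time read on a coagulometer. Saline control, heparin reference. Index = sample APTT/control APTT. Mean of five trials.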

Plasma [2] = assay: Anticoagulant activity in human plasma assessed as prothrombin time at 60 ug/ml
Outline: (§2)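 Citrated human donor plasma (2.5% sodium citrate, spun 5400 rpm at 4 °C for 20 min, kept at -70 °C). 90 µl plasma with 10 µl aqueous compound, incubated 10 min at 37 °C. Pre-incubated PT reagent (200 µl) added, clotting time recorded. Normal saline as control. PT index = sample PT/control PT. Mean of five trials.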

Plasma [3] = assay: Anticoagulant activity in human plasma assessed as activated partial […] time index at 30 ug/ml relative to control; outline: as §1
Plasma [4] = assay: Anticoagulant activity in human plasma assessed as prothrombin time at 30 ug/ml; outline: as §2
Plasma [5] = assay: Anticoagulant activity in human plasma assessed as prothrombin time index at 30 ug/ml relative to control; outline: as §2
Plasma [6] = assay: Anticoagulant activity in human plasma assessed as prothrombin time index at 60 ug/ml relative to control; outline: as §2
Plasma [7] = assay: Anticoagulant activity in human plasma assessed as activated partial […] time index at 60 ug/ml relative to control; outline: as §1
Plasma [8] = assay: Anticoagulant activity in human plasma assessed as activated partial […] time at 30 ug/ml; outline: as §1

| Compound | APTT (Plasma [1]) | PT (Plasma [2]) | Ratio (Plasma [3]) | PT (Plasma [4]) | Ratio (Plasma [5]) | Ratio (Plasma [6]) | Ratio (Plasma [7]) | APTT (Plasma [8]) |
| --- | --- | --- | --- | --- | --- | --- | --- | --- |
| CC1=C(C(=O)NNC(N)=S)C(c2ccco2)C(C(=O)NNC(N)=S)=C(C)N1 | >1000 s | 420.21 s | 19.78 | 240.42 s | 12.14 | 21.22 | 27.47 | 720.35 s |
| CC1=C(C(=O)NNC(N)=S)C(c2ccc(N(C)C)cc2)C(C(=O)NNC(N)=S)=C(C)N1 | 480 s | 48.2 s | 6.09 | 21.6 s | 1.09 | 2.43 | 13.18 | 221.8 s |
| CC1=C(C(=O)NNC(N)=S)C(c2ccc(O)cc2)C(C(=O)NNC(N)=S)=C(C)N1 | 882.7 s | 70.8 s | 11 | 45.6 s | 2.3 | 3.5 | 24.25 | 400.8 s |
| COc1ccc(C2C(C(=O)NNC(N)=S)=C(C)NC(C)=C2C(=O)NNC(N)=S)cc1 | 120.2 s | 93.4 s | 1.85 | 45.7 s | 2.03 | 4.71 | 3.3 | 64.7 s |
| CC1=C(C(=O)NNC(N)=S)C(c2ccc(Cl)cc2)C(C(=O)NNC(N)=S)=C(C)N1 | 200.4 s | 33.8 s | 2.49 |  | 0 | 1.24 | 5.5 | 90.7 s |
| CC1=C(C(=O)NNC(N)=S)C(c2ccccc2)C(C(=O)NNC(N)=S)=C(C)N1 | 182.4 s | 45.8 s | 2.4 |  | 0 | 2.31 | 5.01 | 87.5 s |
| CC1=C(C(=O)NNC(N)=S)C(c2ccc([N+](=O)[O-])cc2)C(C(=O)NNC(N)=S)=C(C)N1 | 721.8 s | 52.8 s | 8.82 | 24.7 s |  | 2.66 | 19.82 | 321.2 s |

Reference: ChEMBL document CHEMBL1667797, “Synthesis and anticoagulant activity of a new series of 1,4-dihydropyridine derivatives” (2011)
